Screens: PubChem, Broad Institute
Cneo AK release: Cryptococcus neoformans cell lysis inducers, primary screen, AK release luminescence, single concentration; C. neoformans lysis, adenylate kinase release luminescence, 4 h; normalised: neutral wells 0, clomiphene wells 100; lysis activity, % at 15 µM; 360,000 compounds, 0.2% hits; AID 651654, 2012;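 active means mean lysis activity across replicates of at least 80%, whatever share of replicates individually reach that level; inactive means mean lysis activity below 80%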
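Assay system: log-phase C. neoformans yeast / Quantity: yeast cell density of 5 × 10^6 cells/mL / Medium: fresh YPD growth medium / Compound: single dose / Timing: static 4 h at 37 °C with compound, 1 h detection / Measured by: adenylate kinase release luminescence / Read-out: lysis from increased AK signal / Benchmarks: Clomiphene as positive lysis control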
miR122 inh: miR-122 Renilla sensor signal increase in Huh7, primary screen, miR-122 inhibitor project, cell-based, single point, plate reader; Huh7 miR-122 Renilla luciferase sensor, 48 h; neutral wells = 0, positive control = 100; 340,000 compounds, 0.3% hits; AID 602342, 2012; activation (reporter increase), % at 12.5 µM;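 active means mean replicate activation score at least 90 and every replicate individually at or above 90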;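 further: higher luciferase means less miR-122 activity so hits act as miR-122 inhibitors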
PDI turbidity: inhibitors of human PDI, primary screen, biochemical, turbidity, single point, plate reader; Protein disulfide-isomerase (Homo sapiens), P07237; PDI insulin aggregation turbidity, A650, 90 min; inhibition, % at 10 µM; 350,000 compounds, 0.052% hits; AID 588391, 2011;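 active means mean inhibition across replicates of 30% or more, whatever share of single replicates reach that level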
Target sequence (P07237 whole entry, looked up): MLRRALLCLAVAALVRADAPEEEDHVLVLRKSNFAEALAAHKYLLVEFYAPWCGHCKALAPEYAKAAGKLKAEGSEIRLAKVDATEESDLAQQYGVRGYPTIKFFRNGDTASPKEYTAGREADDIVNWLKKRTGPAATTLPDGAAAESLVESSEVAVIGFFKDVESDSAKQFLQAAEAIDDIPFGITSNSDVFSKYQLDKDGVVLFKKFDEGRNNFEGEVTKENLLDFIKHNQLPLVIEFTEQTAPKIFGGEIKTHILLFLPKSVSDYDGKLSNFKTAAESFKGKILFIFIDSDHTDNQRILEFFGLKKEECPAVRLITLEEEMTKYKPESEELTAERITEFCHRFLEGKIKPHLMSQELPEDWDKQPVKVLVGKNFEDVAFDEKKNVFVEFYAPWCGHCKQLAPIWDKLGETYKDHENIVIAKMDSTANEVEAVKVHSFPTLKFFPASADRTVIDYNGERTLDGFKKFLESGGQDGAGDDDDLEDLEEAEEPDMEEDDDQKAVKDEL
PvdQ acylase: P. aeruginosa PvdQ acylase inhibitors, primary screen, biochemical, fluorescence, plate reader and imaging, single point; PvdQ acylase [Pseudomonas aeruginosa LESB58]; 340,000 compounds, 0.063% hits; inhibition, % at 10 µM; purified PvdQ acylase; in the data active means inhibition above about 30%, passing the limit was not always enough;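 further: 0% = vehicle neutral wells and 100% = reference inhibitor wells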
PglD inh: C. jejuni PglD acetyltransferase inhibitors, primary screen, biochemical, DTNB colorimetric, single point; purified PglD enzyme, DTNB colorimetric CoA detection; inhibition, % at 12.5 µM; 360,000 compounds, 0.098% hits; in the data active means inhibition above about 16%, passing the limit was not always enough
ERp5 block: inhibitors of ERp5-driven insulin aggregation, primary screen, biochemical, turbidity, absorbance 650 nm, single point | Protein disulfide-isomerase A6 (Homo sapiens), Q15084 | 90 min | inhibition, % at 9.99 µM | 350,000 compounds, 0.05% hits;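 active means mean replicate inhibition above about 25%, with every replicate also reaching it, limit read from the data, passing the limit was not always enough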
PglD confirm: PglD acetyltransferase inhibitors, confirmation, biochemical, DTNB absorbance, single point, cherry-picked samples | shares compounds with PglD inh | Purified C. jejuni PglD, DTNB absorbance 412 nm | inhibition, % at 20 µM | 320 tested, under 10 active;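 active means mean inhibition across replicates of at least 20% with every single replicate also at 20% or more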;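 further: initial rate of CoA release by acetyl transfer from AcCoA to the UDP-4-amino sugar; 0% = median of neutral control wells and 100% = median of positive control wells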
Active calls of the source: *; ? = inconclusive; nt = no result shown; [ ] = another dose, or the depositor's remark. In the library only some 0.58% were active in any assay of this set; here they are far more common.

SMILES | Cneo AK release | miR122 inh | PDI turbidity | PvdQ acylase | PglD inh | ERp5 block | PglD confirm
CCn1cc(/C=N\NC(=O)c2ccc3c(c2)c(C)c(C)n3Cc2ccccc2)c(C)n1 | -1.3 | 3.4 | -6.3 | 6.3 | 31.8* | nt | -5.4
O=C(C[C@@H]1C[C@@H]2c3cc(NS(=O)(=O)c4ccc(F)cc4)ccc3O[C@@H]2[C@H](CO)O1)NCc1ccc(Oc2ccccc2)cc1 | -0.5 | 32.0[16.7 µM] | nt | nt | 0.5 | -3.0 | nt
CC1=C(C)CS(=O)N(S(=O)(=O)c2ccc(Cl)cc2)C1 (configuration not stated) | 8.0 | 64.2 | -0.6 | -5.9 | 22.8* | nt | -0.5
N#CC1=C(N)Oc2cc(N)ccc2C1c1cccc(F)c1 (configuration not stated) | -1.5 | 20.8 | 0.3 | -6.7 | 71.7* | 1.5 | 1.5
CCc1ccc(S(=O)(=O)N/N=C\c2cn(CC(N)=O)c3ccccc23)cc1 | -2.3 | nt | -3.1 | -3.1 | 2.3 | 4.1 | nt
C[C@@H]1CN([C@H](C)CO)C(=O)c2cc(-c3ccccc3F)cnc2O[C@H]1CN(C)C(=O)NC1CCCC1 | 5.9 | 33.0[16.7 µM] | nt | nt | -0.1 | 0.1 | nt
COc1ccc(/C(O)=C2/C(=O)C(=O)N(CCCN3CCOCC3)C2c2ccc(Cl)cc2)cc1 (configuration not stated) | -1.3 | -0.6 | 19.4 | nt | 23.8* | 3.3 | -0.8
Cc1noc(C)c1NC(=O)N(C)C[C@H]1OCCCC[C@H](C)Oc2ccc(NS(=O)(=O)c3ccc(Cl)cc3)cc2C(=O)N([C@H](C)CO)C[C@@H]1C | 3.9 | 4.6[16.7 µM] | nt | nt | -1.8 | -3.9 | nt
C[C@@H]1CN([C@@H](C)CO)C(=O)c2cc(NC(=O)CCCN(C)C)ccc2O[C@@H](C)CCCCO[C@@H]1CN(C)S(C)(=O)=O | 6.3 | 5.2[16.7 µM] | nt | nt | -1.4 | -3.1 | nt
COCC(=O)N1C[C@@H](C)[C@@H](OC)CN(C)C(=O)c2cc(NC(=O)NC(C)C)ccc2OC[C@H]1C | 73.5 | -12.5[16.7 µM] | nt | nt | 1.5 | 4.3 | nt
c1ccc(CNCCN2CCNCC2)nc1 | -0.1 | 17.0 | 0.4 | 5.1 | 30.3* | nt | -50.0
CCOc1ccc(-c2n[nH]c(C(=O)NN)c2C)cc1 | -2.1 | 24.0 | 10.7 | -6.3 | 83.3* | 6.2 | -5.8
O=C1OCCC1Sc1nnc(-c2ccc(Br)cc2)o1 (configuration not stated) | -0.4 | -1.9 | -3.1 | -15.8 | 34.1* | nt | -2.8
C[C@H]1CN([C@@H](C)CO)C(=O)Cc2cc(NS(=O)(=O)c3ccccc3)ccc2O[C@@H]1CN(C)C(=O)NC1CCCCC1 | -1.8 | -6.2[16.7 µM] | nt | nt | -5.6 | -7.1 | nt
O=C(COC(=O)c1ccco1)Nc1nc2c(F)c(F)c(F)cc2s1 | 1.0 | nt | 0.8 | 2.2 | -1.0 | 5.0 | nt
COc1cc(NS(=O)(=O)c2cccc3nsnc23)cc(OC)c1 | -0.5 | 58.3 | 18.7 | 4.2 | 0.8 | nt | nt
O=S(=O)(c1ccc(F)cc1)N1C[C@H]2[C@@H](c3ccccc31)[C@@H](CO)N2Cc1ccccc1Cl | 6.0 | 35.7[16.7 µM] | nt | nt | 4.4 | 3.7 | nt
Cc1ccc(-n2cc(-c3ccccc3)c3c(=O)[nH]cnc32)cc1 | 0.5 | 0.1 | 5.9 | -2.3 | 45.3* | -1.2 | 1.2
Cc1c(C(=O)Nc2ccccc2C(=O)N2CCCC2)cccc1[N+](=O)[O-] | 0.7 | 1.9 | -13.6 | 0.3 | 22.8* | 6.6 | 2.1
CCSc1nnc(NC(=O)[C@@H](NC(=O)c2cccc(C)c2)C(C)C)s1 | 2.0 | -2.0 | -0.2 | -11.3 | 23.5* | nt | 1.5
CC(=O)Nc1ccc(SCC(=O)Nc2ccccc2-c2ccccc2)cc1 | -3.4 | -6.0 | -2.8 | -2.6 | 20.3* | 3.9 | -1.9
CCN(CC)S(=O)(=O)c1ccc(S(=O)(=O)N2CCCC2C(=O)O)cc1 (configuration not stated) | -2.8 | -0.7 | -7.4 | 4.2 | 24.5* | 0.5 | 3.7
COCCNC(=O)C[C@@H]1CC[C@@H]2[C@@H](COc3ccc(NC(=O)C4CCCC4)cc3C(=O)N2C)O1 | -4.0 | -1.4[16.7 µM] | nt | nt | -3.3 | -3.6 | nt
C[C@H]1CN([C@@H](C)CO)C(=O)c2cc(N(C)C)ccc2O[C@@H]1CN(C)Cc1ccc(C(=O)Nc2ccccc2N)cc1 | 1.0 | 30.9[16.7 µM] | nt | nt | -1.8 | 4.0 | nt
CS(=O)(=O)N(CC(=O)NCCSc1ccccn1)c1cccc2ccccc12 | -0.6 | 1.1 | -2.7 | -10.1 | 20.5* | -0.4 | -3.0
SMILES | Cneo AK release | miR122 inh | PDI turbidity | PvdQ acylase | PglD inh | ERp5 block | PglD confirm
c1ccc(CCNc2nc3ccccc3n3nnnc23)cc1 | -3.4 | -4.4 | -10.1 | -6.2 | 25.4* | nt | -10.1
COCC(=O)NC[C@H]1N[C@H](CO)[C@@H]1c1ccc(C2=CCCCC2)cc1 | 4.5 | -7.1[16.7 µM] | nt | nt | 0.2 | nt | nt
O=C(C[C@H]1CC[C@H](NC(=O)c2ccc3c(c2)OCO3)[C@H](CO)O1)NCc1ccc(Cl)cc1 | 0.8 | nt | nt | nt | -1.7 | -1.7 | nt
CCCNC(=O)N1C[C@H](O)COC[C@@H]2O[C@@H](CC(=O)NCc3ccncn3)CC[C@H]21 | 6.0 | -2.4[16.7 µM] | nt | nt | 2.9 | -4.4 | nt
CC(=O)Nc1nc(C)c(S(N)(=O)=O)s1 | -2.6 | -9.6 | -11.2 | -4.2 | 24.0* | nt | -6.2
C/C=C/c1ccc2c(c1)O[C@H](CN(C)C(=O)Nc1ccc(C(F)(F)F)cc1)[C@H](C)CN([C@@H](C)CO)S2(=O)=O | 0.8 | 33.7[16.7 µM] | nt | nt | 2.4 | 9.2 | nt
CC1Oc2ccccc2N(CC(=O)N2CCCCC2)C1=O (configuration not stated) | -3.4 | -1.0 | 4.8 | -21.3 | 24.6* | -1.3 | ?
CC(=O)NC1C(=O)N(CCN2CCOCC2)c2ccc(Cl)cc21 (configuration not stated) | -0.6 | nt | 1.0 | -4.2 | 24.5* | 3.0 | 48.5*
COc1ccc(OC)c(S(=O)(=O)Nc2ccc(-c3ccc4nnc(C)n4n3)cc2)c1 | nt | nt | 3.1 | -1.8 | nt | 7.0 | nt
CCOc1ccc(-c2nnc(-c3cccs3)o2)cc1 | -2.5 | -4.0 | 1.6 | 1.7 | 26.6* | nt | 1.3
C[C@H]1CN([C@@H](C)CO)S(=O)(=O)c2ccc(C#Cc3ccccn3)cc2O[C@@H]1CN(C)Cc1ccc(F)cc1 | -2.9 | 5.0[16.7 µM] | nt | nt | 2.0 | 3.5 | nt
COc1cc(NC(=O)COC(=O)CSc2cc(C)ccc2C)c(C)cc1[N+](=O)[O-] | -0.7 | 0.3 | 14.3 | -4.0 | 22.0* | 3.3 | -5.8
O=S(=O)(NCCc1ccccc1)c1ccc(F)cc1Br | -0.1 | ? | 0.1 | -6.2 | -2.1 | 5.8 | nt
CCC(=O)Nc1ccc2c(c1)C(=O)N(C)C[C@H](OC)[C@@H](C)CN(Cc1ccccc1C(=O)O)[C@H](C)CO2 | 2.5 | nt | nt | nt | 5.6 | 3.6 | nt
O=C(COC(=O)c1ccc([N+](=O)[O-])s1)NC(=O)NCc1ccccc1 | -1.9 | -3.9 | 7.9 | 4.0 | 30.5* | -3.5 | 0.1
